What was measured:
[1] = biological target: CYP2D6 (Homo sapiens, UniProt P10635); assay: Inhibition of CYP2D6 in human liver microsomes at 10 uM after 20 mins in presence of NADPH by LC-MS/MS analysis; type: ADME; conditions: liver microsomes
Outline: (§1)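 Percent inhibition of each CYP isoform by test compound at 10 µM, compared with a no-inhibitor control. Run in triplicate.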

[2] = biological target: T1, Prostacyclin synthase (Homo sapiens) (UniProt Q16647); assay: Inhibition of recombinant human PGIS expressed in CHO cells at 10 uM relative to control; type: cell-based
T1 sequence (whole entry): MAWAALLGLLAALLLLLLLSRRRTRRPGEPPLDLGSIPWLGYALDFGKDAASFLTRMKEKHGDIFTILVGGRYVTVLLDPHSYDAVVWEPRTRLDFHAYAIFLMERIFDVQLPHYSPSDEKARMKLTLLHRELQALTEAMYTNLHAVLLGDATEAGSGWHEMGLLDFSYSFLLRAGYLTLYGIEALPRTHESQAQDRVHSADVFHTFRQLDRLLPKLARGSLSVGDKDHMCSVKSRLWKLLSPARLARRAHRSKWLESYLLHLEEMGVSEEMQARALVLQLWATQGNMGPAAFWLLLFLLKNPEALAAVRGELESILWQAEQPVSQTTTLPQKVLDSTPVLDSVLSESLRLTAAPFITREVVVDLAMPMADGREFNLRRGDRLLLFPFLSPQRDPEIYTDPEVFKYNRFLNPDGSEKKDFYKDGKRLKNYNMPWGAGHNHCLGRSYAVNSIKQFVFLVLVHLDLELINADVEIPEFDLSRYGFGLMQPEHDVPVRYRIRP

[3] = biological target: hERG (KCNH2) (Homo sapiens, UniProt Q12809); assay: Inhibition of human ERG at 10 uM by patch clamp assay relative to control
Sequence of hERG (KCNH2) (Q12809 whole entry): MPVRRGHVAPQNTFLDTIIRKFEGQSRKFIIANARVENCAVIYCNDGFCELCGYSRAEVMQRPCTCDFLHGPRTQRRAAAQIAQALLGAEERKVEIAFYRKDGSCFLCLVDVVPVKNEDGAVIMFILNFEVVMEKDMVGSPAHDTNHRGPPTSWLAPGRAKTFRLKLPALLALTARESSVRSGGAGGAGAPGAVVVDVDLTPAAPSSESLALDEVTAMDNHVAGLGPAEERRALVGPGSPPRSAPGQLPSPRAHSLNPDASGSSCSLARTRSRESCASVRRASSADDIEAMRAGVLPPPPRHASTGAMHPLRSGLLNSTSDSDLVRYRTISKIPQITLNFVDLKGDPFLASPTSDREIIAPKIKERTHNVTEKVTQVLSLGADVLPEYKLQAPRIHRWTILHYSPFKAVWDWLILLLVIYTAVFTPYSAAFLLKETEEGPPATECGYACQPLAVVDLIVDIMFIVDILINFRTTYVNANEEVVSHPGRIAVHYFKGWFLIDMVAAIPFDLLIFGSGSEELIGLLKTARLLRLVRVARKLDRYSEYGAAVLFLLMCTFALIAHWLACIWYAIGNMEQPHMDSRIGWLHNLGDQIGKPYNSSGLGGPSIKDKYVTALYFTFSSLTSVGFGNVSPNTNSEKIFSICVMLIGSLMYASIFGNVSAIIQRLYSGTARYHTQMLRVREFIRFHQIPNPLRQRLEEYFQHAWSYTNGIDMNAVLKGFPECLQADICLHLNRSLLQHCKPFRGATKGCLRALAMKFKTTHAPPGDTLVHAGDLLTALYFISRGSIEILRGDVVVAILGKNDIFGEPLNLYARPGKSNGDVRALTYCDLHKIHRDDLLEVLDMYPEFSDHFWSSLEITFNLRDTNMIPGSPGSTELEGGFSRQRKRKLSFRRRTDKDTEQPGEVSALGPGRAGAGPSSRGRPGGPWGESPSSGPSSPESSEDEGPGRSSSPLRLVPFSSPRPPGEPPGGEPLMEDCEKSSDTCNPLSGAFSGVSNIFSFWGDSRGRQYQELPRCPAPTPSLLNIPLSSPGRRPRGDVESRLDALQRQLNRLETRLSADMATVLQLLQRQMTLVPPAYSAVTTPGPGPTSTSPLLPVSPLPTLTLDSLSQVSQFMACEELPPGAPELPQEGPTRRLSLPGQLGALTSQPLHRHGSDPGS
Outline: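 hERG current measured by patch clamp with test compound at 10 µM; result given as % inhibition.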

[4] = test system: Prostaglandin F synthase (Homo sapiens); assay: Inhibition of human PGF synthase assessed as decrease in PGF2alpha production at 10 uM relative to control
[5] = Inhibition of mPGES1 in guinea pig whole blood assessed as reduction in LPS-induced PGE2 production measured after 20 to 24 hrs; conditions: Cavia porcellus
Outline: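 Guinea pig whole blood stimulated with LPS. […] At least two experiments, each in duplicate.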

[6] = biological target: CYP2C19 (Homo sapiens, UniProt P33261); assay: Inhibition of CYP2C19 in human liver microsomes at 10 uM after 40 mins in presence of NADPH by LC-MS/MS analysis; type: ADME; outline: as §1
Sequence of CYP2C19 (P33261 whole entry): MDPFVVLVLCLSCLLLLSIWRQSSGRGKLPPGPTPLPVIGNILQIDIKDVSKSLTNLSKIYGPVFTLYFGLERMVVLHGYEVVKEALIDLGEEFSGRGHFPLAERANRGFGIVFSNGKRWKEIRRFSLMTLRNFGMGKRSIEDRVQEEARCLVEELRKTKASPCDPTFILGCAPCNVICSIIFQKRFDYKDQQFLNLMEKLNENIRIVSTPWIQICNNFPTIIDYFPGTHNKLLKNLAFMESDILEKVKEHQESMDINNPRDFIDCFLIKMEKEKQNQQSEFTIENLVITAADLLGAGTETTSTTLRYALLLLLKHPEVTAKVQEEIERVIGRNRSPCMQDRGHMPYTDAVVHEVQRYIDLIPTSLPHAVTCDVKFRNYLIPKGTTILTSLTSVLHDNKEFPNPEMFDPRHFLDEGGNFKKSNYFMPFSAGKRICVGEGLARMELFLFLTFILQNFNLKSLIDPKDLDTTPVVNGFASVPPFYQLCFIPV

[7] = biological target: T2, Prostaglandin E synthase (Mus musculus) (UniProt Q9JM51); assay: Inhibition of mouse mPGES1 expressed in CHO cells assessed as reduction in PGE2 production at 10 uM using PGH2 as substrate incubated for 10 mins followed by substrate addition measured for 1 min relative to control
T2 sequence (whole entry): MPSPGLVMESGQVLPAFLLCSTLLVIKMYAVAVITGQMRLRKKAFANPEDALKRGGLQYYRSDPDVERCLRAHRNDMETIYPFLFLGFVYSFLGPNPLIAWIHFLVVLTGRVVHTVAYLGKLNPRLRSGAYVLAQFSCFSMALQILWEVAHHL
Outline: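 Rodent enzyme protocol run as for the human and guinea pig mPGES-1 enzyme assays; single-concentration percent inhibition.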

[8] = biological target: Hematopoietic prostaglandin D synthase (Homo sapiens) (UniProt O60760); assay: Inhibition of PGDS (unknown origin) at 10 uM relative to control
Sequence of Hematopoietic prostaglandin D synthase (Homo sapiens) (O60760 whole entry): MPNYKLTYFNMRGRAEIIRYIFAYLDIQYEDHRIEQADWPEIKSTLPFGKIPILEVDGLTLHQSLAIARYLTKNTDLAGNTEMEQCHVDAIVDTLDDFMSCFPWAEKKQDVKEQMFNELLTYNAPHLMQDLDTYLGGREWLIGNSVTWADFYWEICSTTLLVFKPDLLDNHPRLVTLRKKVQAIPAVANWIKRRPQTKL
Outline: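 Selectivity panel against other prostanoid-pathway enzymes. % inhibition values are means of at least two experiments, each in duplicate.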

[9] = biological target: T3, Prostaglandin E synthase (Canis lupus familiaris, UniProt A0SYQ0); assay: Inhibition of mPGES1 in dog whole blood assessed as reduction in LPS-induced PGE2 production measured after 20 to 24 hrs
T3 sequence (A0SYQ0 whole entry): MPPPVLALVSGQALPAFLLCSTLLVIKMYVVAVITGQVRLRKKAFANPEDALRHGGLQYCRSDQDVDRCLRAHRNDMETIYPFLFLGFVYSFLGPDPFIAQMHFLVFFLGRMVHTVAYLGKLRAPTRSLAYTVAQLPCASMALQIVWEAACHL
Outline: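 Dog whole blood stimulated with LPS. […] At least two experiments, each in duplicate; run by an external contract lab.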

[10] = biological target: T4, Prostaglandin E synthase (Macaca fascicularis) (UniProt Q6PWL6); assay: Inhibition of mPGES1 in rhesus monkey whole blood assessed as reduction in LPS-induced PGE2 production at 10 uM measured after 20 to 24 hrs relative to control; conditions: Macaca mulatta
T4 sequence (whole entry): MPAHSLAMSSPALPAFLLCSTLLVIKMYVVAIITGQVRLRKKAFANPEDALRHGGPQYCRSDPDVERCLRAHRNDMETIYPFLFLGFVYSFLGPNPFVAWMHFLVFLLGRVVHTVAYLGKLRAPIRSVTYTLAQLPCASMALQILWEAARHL
Outline: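 Rhesus monkey whole blood stimulated with LPS; PGE2 inhibition measured relative to vehicle control […]. At least two experiments, each in duplicate; run by an external contract lab.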

[11] = Clearance in Sprague-Dawley rat at 1 mg/kg, iv; type: ADME, organism-based; conditions: in vivo
Outline: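 Intravenous dose of 1 mg/kg; clearance and Vz derived from the i.v. arm. Rat (male Sprague-Dawley) vehicle 20% NMP + 20% ethanol + 60% PEG 200, mean ± SD (n = 3). Dog vehicle 20% NMP + 20% EtOH + 10% PG + 50% PEG 200:water (3:2). Monkey vehicle 10% NMP + 10% ethanol + 10% PEG + 70% PEG200:water (3:2).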

[12] = Half life in Sprague-Dawley rat at 10 mg/kg, po; type: ADME, organism-based; conditions: in vivo
Outline: (§2)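 Half-life calculated from plasma profiles after oral dosing at 10 mg/kg. Rat: male Sprague-Dawley, 0.5% methylcellulose suspension, n = 3. Dog and cynomolgus monkey: Tween 80 (2.5 μL/mL) + 0.5 (w/v) MC suspension.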

[13] = Tmax in Sprague-Dawley rat at 10 mg/kg, po; type: ADME, organism-based; conditions: in vivo
Outline: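 Tmax from oral 10 mg/kg dosing. Rat: male Sprague-Dawley, 0.5% MC suspension, n = 3. Guinea pig: 20% NMP + 0.5% MC suspension, n = 3. Dog and monkey: 2.5 μL/mL Tween 80 + 0.5% MC suspension.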

[14] = AUC (0 to 24 hrs) in Sprague-Dawley rat at 10 mg/kg, po; type: ADME, organism-based; set-up: dose 10 mg/kg, time < 24 hr, route oral; conditions: in vivo
Outline: (§3)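 Single oral dose of 10 mg/kg. Cmax and AUC0-24 taken from the oral arm. Rat: male Sprague-Dawley, dosed in 0.5% methylcellulose suspension, mean ± SD (n = 3). Guinea pig: 20% NMP + 0.5% MC suspension, mean ± SD (n = 3). Dog and cynomolgus monkey: 2.5 μL/mL Tween 80 + 0.5 (w/v) MC suspension.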

[15] = Ratio of drug uptake in brain to plasma of cynomolgus monkey at 10 mg/kg, po; type: ADME, organism-based, Macaca fascicularis; conditions: read-out: BPR
[16] = Ratio of drug uptake in brain to plasma of Sprague-Dawley rat at 10 mg/kg, po; type: ADME, organism-based; conditions: read-out: BPR
[17] = AUC (0 to 24 hrs) in Dunkin-Hartley guinea pig at 10 mg/kg, po; type: ADME, organism-based, Cavia porcellus; set-up: time < 24 hr, dose 10 mg/kg, route oral; conditions: in vivo; outline: as §3
[18] = Half life in cynomolgus monkey at 10 mg/kg, po; type: ADME, organism-based, Macaca fascicularis; conditions: in vivo; outline: as §2

Sequence of CYP2D6 (P10635 whole entry, canonical isoform): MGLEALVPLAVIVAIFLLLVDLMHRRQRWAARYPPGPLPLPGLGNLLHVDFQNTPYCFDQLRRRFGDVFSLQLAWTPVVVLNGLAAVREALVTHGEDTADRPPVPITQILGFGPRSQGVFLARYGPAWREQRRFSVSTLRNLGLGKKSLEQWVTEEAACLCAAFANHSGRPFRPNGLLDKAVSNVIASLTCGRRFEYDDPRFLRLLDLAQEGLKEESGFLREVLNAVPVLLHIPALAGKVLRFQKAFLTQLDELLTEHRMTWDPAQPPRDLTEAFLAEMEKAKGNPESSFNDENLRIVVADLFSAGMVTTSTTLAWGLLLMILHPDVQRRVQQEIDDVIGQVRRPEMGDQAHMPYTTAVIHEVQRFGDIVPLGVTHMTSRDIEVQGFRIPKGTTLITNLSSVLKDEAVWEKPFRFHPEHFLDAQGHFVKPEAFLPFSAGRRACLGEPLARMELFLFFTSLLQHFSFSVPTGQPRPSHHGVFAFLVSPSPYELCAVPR

inhibition at 20 min, 10 µM [1] [%] | inhibition [2] [%] | inhibition [4] [%] | IC50 [5] [nM] | inhibition at 40 min, 10 µM [6] [%] | inhibition [7] [%] | inhibition [8] [%] | IC50 [9] [µM] | inhibition [10] [%] | clearance [11] [mL/min/kg] | half-life [12] [min] | Tmax [13] [h] | AUC(0-t) at 24 h [14] [ng·h/mL] | Kp [15] | Kp [16] | AUC(0-t) at 24 h [17] [ng·h/mL] | half-life [18] [min] | Structure (SMILES) | inhibition at 10 µM [3] [%]
29 | 3.9 | 61.4 | 188 | 36 | 5.2 | 16.5 | – | – | – | – | – | – | – | – | – | – | Cn1c(Nc2c(F)cccc2Cl)nc2cc(C(=O)Nc3cccc(C(F)(F)F)c3)c3c(c21)CC(C)(C)O3 | 26.5
9 | 4.3 | 15.4 | 259 | 15 | 10.9 | 15.1 | 3.54 | 37 | 16.2 | 162 | 4 | 4020 | 0.37 | 0.16 | 639 | 318 | CC1(C)Cc2c(c(C(=O)Nc3ccc(C(F)(F)F)cn3)cc3nc(Nc4c(Cl)cccc4Cl)[nH]c23)O1 | 5.4
19 | 2.5 | 100 | 465 | 55 | 22.1 | 0 | 6.22 | 50.4 | 11.2 | 240 | 2 | 11000 | 0.32 | 0.18 | 4120 | 387 | CC1(C)Cc2c(c(C(=O)Nc3ccc(F)c(C(F)(F)F)c3)cc3nc(Nc4c(F)cccc4Cl)[nH]c23)O1 | 3.8
14 | 20.1 | – | 222 | 14 | 2.5 | 27.6 | – | – | – | – | – | – | – | – | – | – | Cc1cccc(Cl)c1Nc1nc2cc(C(=O)Nc3cc(C(F)F)ccc3F)c3c(c2[nH]1)CC(C)(C)O3 | 11.8
-2 | 7.5 | 17.9 | 340 | 16 | 8.2 | 19.5 | 3.03 | 48.2 | 8.2 | 420 | 4 | 2580 | 0.16 | 0.04 | 408 | 720 | Cc1cccc(Cl)c1Nc1nc2cc(C(=O)Nc3cc(C(F)(F)F)ccc3F)c3c(c2[nH]1)CC(C)(C)O3 | 12.3
12 | 5.6 | 99.2 | 204 | 33 | 14.4 | 5.8 | – | – | – | – | – | – | – | – | – | – | CC1(C)Cc2c(c(C(=O)Nc3cc(C(F)(F)F)ccc3F)cc3nc(Nc4c(F)cccc4Cl)[nH]c23)O1 | 5.8

Source: ChEMBL document CHEMBL4219124, “Alleviating CYP and hERG liabilities by structure optimization of dihydrofuran-fused tricyclic benzo[d]imidazole series - Potent, selective and orally efficacious microsomal prostaglandin E synthase-1 (mPGES-1) inhibitors: Part-2” (Bioorg Med Chem Lett, 2018)
